# ChEMBL document CHEMBL1139875, “Discovery of 4-aminobutyric acid derivatives possessing anticonvulsant and antinociceptive activities: a hybrid pharmacophore approach” (2007)
# Calls of active or inactive are those of the source. The rule behind the calls is not given here.
# What was measured:
# Mus musculus [1] = assay: Anticonvulsant activity in Swiss Albino mouse at 300 mg/kg, ip after 0.5 hr by scSTY test; assay type: functional, organism-based; parameters: dose 300 mg/kg
# Summary of the method: (§1)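 Mice (Swiss, 20-25 g) given i.p. doses of 30, 100 and 300 mg/kg under ADD program protocols, three per group, examined at 0.5 and 4 h in MES, scPTZ, scSTY or scPIC seizure tests. Value is the minimum dose protecting half or more of the mice.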
# Rattus norvegicus [2] = assay: Effect on spontaneous pain in Sprague-Dawley rat CCI model assessed as duration of paw withdrawal at 100 mg/kg, ip after 1.5 hrs; assay type: functional; conditions: route intraperitoneal
# Summary of the method: (§2)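 Unilateral CCI of sciatic nerve (Bennett and Xie) in Sprague-Dawley rats under i.p. pentobarbital sodium (65 mg/kg). Spontaneous pain is scored over 5 min after 10 min acclimatization, as cumulative time the ipsilateral paw is held off the floor. Paw lifts from locomotion or repositioning are excluded. Drug is given at 100 mg/kg i.p. with 30% v/v PEG 400 vehicle. Mean ± SEM, n = 4, compared with predrug by ANOVA/Bonferroni.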
# Rattus norvegicus [3] = assay: Anti-dynamic allodynia effect in Sprague-Dawley rat SNL model assessed as latency to paw withdrawal 100 mg/kg, ip after 1.5 hrs; assay type: functional; conditions: route intraperitoneal
# Summary of the method: (§3)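 Left L5 spinal nerve ligation rats, tested preoperatively and 9 days postoperatively, then given 100 mg/kg i.p. (vehicle 30% v/v PEG 400 in water). After 10 min acclimatization, plantar surface of affected paw stroked mildly with a cotton-bud; paw lift response recorded. n = 4; retested 0.5-2.5 h post-dose.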
# Rattus norvegicus [4] = assay: Anti-dynamic allodynia effect in Sprague-Dawley rat SNL model assessed as latency to paw withdrawal 100 mg/kg, ip after 1 hr; assay type: functional; conditions: route intraperitoneal; summary of the method: as §3
# Mus musculus [5] = assay: Anticonvulsant activity in Swiss Albino mouse at 300 mg/kg, ip after 0.5 hr by scPTZ test; assay type: functional, organism-based; parameters: dose 300 mg/kg; summary of the method: as §1
# Mus musculus [6] = assay: Neurotoxicity in Swiss Albino mouse at 300 mg/kg, ip after 0.5 hr by rotarod test; assay type: functional, organism-based; parameters: dose 300 mg/kg
# Summary of the method: (§4)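 Swiss mice (20-25 g) are trained on an accelerating rotorod (10 rpm, 3.2 cm rod), then injected i.p. at 30, 100 or 300 mg/kg, with three per group. Neurotoxicity means failure to keep equilibrium for at least 1 min in each of three trials, checked at 0.5 and 4 h. The value reported is the minimum dose affecting half or more of the mice.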
# Rattus norvegicus [7] = assay: Anti-dynamic allodynia effect in Sprague-Dawley rat SNL model assessed as latency to paw withdrawal 100 mg/kg, ip after 2 hrs; assay type: functional; conditions: route intraperitoneal; summary of the method: as §3
# Mus musculus [8] = assay: Anticonvulsant activity in Swiss Albino mouse at 300 mg/kg, ip after 0.5 hr by scPIC test; assay type: functional, organism-based; parameters: dose 300 mg/kg; summary of the method: as §1
# Mus musculus [9] = assay: Anticonvulsant activity in Swiss Albino mouse at 300 mg/kg, ip after 0.5 hr by MES test; assay type: functional, organism-based; parameters: dose 300 mg/kg; summary of the method: as §1
# Rattus norvegicus [10] = assay: Anti-dynamic allodynia effect in Sprague-Dawley rat SNL model assessed as latency to paw withdrawal 100 mg/kg, ip after 0.5 hr; assay type: functional; conditions: route intraperitoneal; summary of the method: as §3
# Mus musculus [11] = assay: Neurotoxicity in Swiss Albino mouse at 300 mg/kg, ip after 4 hrs by rotarod test; assay type: functional, organism-based; parameters: dose 300 mg/kg; summary of the method: as §4
# Rattus norvegicus [12] = assay: Effect on spontaneous pain in Sprague-Dawley rat CCI model assessed as duration of paw withdrawal at 100 mg/kg, ip after 1 hr; assay type: functional; conditions: route intraperitoneal
# Summary of the method: (§5)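 CCI rats (n = 4) dosed 100 mg/kg i.p. (vehicle 30% v/v PEG 400 in water). After 10 min acclimatization in a cage 5 cm above ground, cumulative time the ipsilateral paw was held off the floor over 5 min recorded, excluding locomotion lifts. Mean ± SEM; ANOVA/Bonferroni versus predrug.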
# Mus musculus [13] = assay: Anticonvulsant activity in Swiss Albino mouse at 300 mg/kg, ip after 4 hrs by scPIC test; assay type: functional, organism-based; parameters: dose 300 mg/kg; summary of the method: as §1
# Mus musculus [14] = assay: Analgesic activity in Swiss Albino mouse assessed as number of acetic acid-induced writhing per 30 min after 100 mg/kg, ip; assay type: functional; conditions: route intraperitoneal
# Summary of the method: (§6)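 Mice in groups of six dosed i.p. at 100 mg/kg, controls receiving 30% v/v PEG 400 in water. Writhing induced by i.p. 0.1 mL of 3% v/v acetic acid 1 h after drug. Writhes (abdominal stretch with at least one hind limb extended) counted over 30 min; % inhibition calculated. Mean ± SEM, Student's t test.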
# Mus musculus [15] = assay: Analgesic activity in Swiss Albino mouse assessed as inhibition of acetic acid-induced writhing responses at 100 mg/kg, ip; assay type: functional; conditions: route intraperitoneal; summary of the method: as §6
# Mus musculus [16] = assay: Anticonvulsant activity in Swiss Albino mouse at 300 mg/kg, ip after 4 hrs by scSTY test; assay type: functional, organism-based; parameters: dose 300 mg/kg; summary of the method: as §1
# Rattus norvegicus [17] = assay: Anti-dynamic allodynia effect in Sprague-Dawley rat SNL model assessed as latency to paw withdrawal 100 mg/kg, ip after 2.5 hrs; assay type: functional; conditions: route intraperitoneal; summary of the method: as §3
# Rattus norvegicus [18] = assay: Effect on spontaneous pain in Sprague-Dawley rat CCI model assessed as duration of paw withdrawal at 100 mg/kg, ip after 0.5 hr; assay type: functional; conditions: route intraperitoneal; summary of the method: as §5
# Mus musculus [19] = assay: Anticonvulsant activity in Swiss Albino mouse at 300 mg/kg, ip after 4 hrs by MES test; assay type: functional, organism-based; parameters: dose 300 mg/kg; summary of the method: as §1
# Rattus norvegicus [20] = assay: Effect on spontaneous pain in Sprague-Dawley rat CCI model assessed as duration of paw withdrawal at 100 mg/kg, ip after 2.5 hrs; assay type: functional; conditions: route intraperitoneal; summary of the method: as §2
# Rattus norvegicus [21] = assay: Effect on spontaneous pain in Sprague-Dawley rat CCI model assessed as duration of paw withdrawal at 100 mg/kg, ip after 2 hrs; assay type: functional; conditions: route intraperitoneal; summary of the method: as §2
# Rattus norvegicus [22] = assay: Antihyperalgesic effects in Sprague-Dawley rat SNL model assessed as duration of paw withdrawal at 100 mg/kg, ip after 1 hr, ip; assay type: functional; conditions: route intraperitoneal
# Summary of the method: (§7)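 L5 SNL rats (n = 4), dosed 100 mg/kg i.p. (vehicle 30% v/v PEG 400 in water). Pin-prick to midplantar ipsilateral left hindpaw; withdrawal duration, mean of three responses; ≥2 s defined abnormal. Mean ± SEM; one-way ANOVA with Bonferroni versus predrug.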
# Rattus norvegicus [23] = assay: Antihyperalgesic effects in Sprague-Dawley rat SNL model assessed as duration of paw withdrawal at 100 mg/kg, ip after 1.5 hrs, ip; assay type: functional; conditions: route intraperitoneal; summary of the method: as §7
# Rattus norvegicus [24] = assay: Effect on spontaneous pain in Sprague-Dawley rat SNL model assessed as duration of paw withdrawal at 100 mg/kg, ip after 2 hrs; assay type: functional; conditions: route intraperitoneal
# Summary of the method: (§8)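 Rats underwent left L5 spinal nerve ligation (Kim and Chung) under i.p. pentobarbital (65 mg/kg). Spontaneous pain is recorded for 5 min after 10 min acclimatization, as cumulative duration the ipsilateral paw is lifted, excluding locomotor lifts. Dosing is 100 mg/kg i.p. in 30% v/v PEG 400/water, with testing at 0.5–2.5 h. Four rats, mean ± SEM versus predrug, one-way ANOVA with Bonferroni.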
# Rattus norvegicus [25] = assay: Effect on spontaneous pain in Sprague-Dawley rat SNL model assessed as duration of paw withdrawal at 100 mg/kg, ip after 1.5 hrs; assay type: functional; conditions: route intraperitoneal; summary of the method: as §8
# Rattus norvegicus [26] = assay: Effect on spontaneous pain in Sprague-Dawley rat SNL model assessed as duration of paw withdrawal at 100 mg/kg, ip after 0.5 hr; assay type: functional; conditions: route intraperitoneal; summary of the method: as §8
# Rattus norvegicus [27] = assay: Antihyperalgesic effects in Sprague-Dawley rat SNL model assessed as duration of paw withdrawal at 100 mg/kg, ip after 2 hrs, ip; assay type: functional; conditions: route intraperitoneal; summary of the method: as §7
# Rattus norvegicus [28] = assay: Effect on spontaneous pain in Sprague-Dawley rat SNL model assessed as duration of paw withdrawal at 100 mg/kg, ip after 1 hr; assay type: functional; conditions: route intraperitoneal; summary of the method: as §8
# Rattus norvegicus [29] = assay: Antihyperalgesic effects in Sprague-Dawley rat SNL model assessed as duration of paw withdrawal at 100 mg/kg, ip after 0.5 hr, ip; assay type: functional; conditions: route intraperitoneal; summary of the method: as §7
# Rattus norvegicus [30] = assay: Antihyperalgesic effects in Sprague-Dawley rat SNL model assessed as duration of paw withdrawal at 100 mg/kg, ip after 2.5 hrs, ip; assay type: functional; conditions: route intraperitoneal; summary of the method: as §7
# Rattus norvegicus [31] = assay: Effect on spontaneous pain in Sprague-Dawley rat SNL model assessed as duration of paw withdrawal at 100 mg/kg, ip after 2.5 hrs; assay type: functional; conditions: route intraperitoneal; summary of the method: as §8
# Rattus norvegicus [32] = assay: Antihyperalgesic effects in Sprague-Dawley rat CCI model assessed as duration of paw withdrawal at 100 mg/kg, ip after 1 hr; assay type: functional; conditions: route intraperitoneal
# Rattus norvegicus [33] = assay: Antihyperalgesic effects in Sprague-Dawley rat CCI model assessed as duration of paw withdrawal at 100 mg/kg, ip after 2.5 hrs; assay type: functional; conditions: route intraperitoneal
# Rattus norvegicus [34] = assay: Antihyperalgesic effects in Sprague-Dawley rat CCI model assessed as duration of paw withdrawal at 100 mg/kg, ip after 2 hrs; assay type: functional; conditions: route intraperitoneal
# Rattus norvegicus [35] = assay: Antihyperalgesic effects in Sprague-Dawley rat CCI model assessed as duration of paw withdrawal at 100 mg/kg, ip after 1.5 hrs; assay type: functional; conditions: route intraperitoneal
# Rattus norvegicus [36] = assay: Antihyperalgesic effects in Sprague-Dawley rat CCI model assessed as duration of paw withdrawal at 100 mg/kg, ip after 0.5 hr; assay type: functional; conditions: route intraperitoneal
SMILES,Activity (Mus musculus [1]),Activity (Rattus norvegicus [3]),Activity (Rattus norvegicus [4]),Activity (Mus musculus [5]),Activity (Mus musculus [6]),Activity (Rattus norvegicus [7]),Activity (Mus musculus [8]),Activity (Mus musculus [9]),Activity (Rattus norvegicus [10]),Activity (Mus musculus [11]),Activity (Mus musculus [13]),Activity (Mus musculus [14]),inhibition in vivo at 100 mg/kg (Mus musculus [15]),Activity (Mus musculus [16]),Activity (Rattus norvegicus [17]),Activity (Mus musculus [19]),Activity (Rattus norvegicus [22]),Activity (Rattus norvegicus [23]),Activity (Rattus norvegicus [24]),Activity (Rattus norvegicus [25]),other results
O=C(O)CCCNC(=O)N/N=C/c1ccc([N+](=O)[O-])cc1,inactive,1.5 s,4.3 s,inactive,Active,1.8 s,inactive,inactive,14.5 s,inactive,inactive,18.7,90%,inactive,1.34 s,inactive,,,,,Activity (Rattus norvegicus [2]): 13.6 s; Activity (Rattus norvegicus [12]): 9.2 s; Activity (Rattus norvegicus [18]): 10.2 s; Activity (Rattus norvegicus [20]): 17.2 s; Activity (Rattus norvegicus [21]): 11.3 s
O=C(O)CCCNC(=O)NN=C(c1ccccc1)c1ccccc1,Active,,,inactive,Active,,Active,Active,,inactive,Active,13.3,93%,Active,,inactive,19.9 s,18.5 s,10.9 s,13.4 s,Activity (Rattus norvegicus [26]): 15.1 s; Activity (Rattus norvegicus [27]): 13.7 s; Activity (Rattus norvegicus [28]): 18.5 s; Activity (Rattus norvegicus [29]): 18.4 s; Activity (Rattus norvegicus [30]): 15 s; Activity (Rattus norvegicus [31]): 8.8 s
O=C(O)CCCNC(=O)NN=C1CCCCC1,inactive,1.8 s,5.6 s,Active,inactive,0.2 s,Active,inactive,5.2 s,inactive,inactive,32,82%,inactive,0.24 s,inactive,19.7 s,15.6 s,10.6 s,10.8 s,Activity (Rattus norvegicus [32]): 24.8 s; Activity (Rattus norvegicus [33]): 7 s; Activity (Rattus norvegicus [34]): 5.2 s; Activity (Rattus norvegicus [26]): 21.2 s; Activity (Rattus norvegicus [27]): 11.3 s; Activity (Rattus norvegicus [28]): 20.2 s; Activity (Rattus norvegicus [35]): 4.8 s; Activity (Rattus norvegicus [29]): 14.7 s; Activity (Rattus norvegicus [36]): 20.3 s; Activity (Rattus norvegicus [30]): 12.8 s; Activity (Rattus norvegicus [31]): 10.8 s
